According to ChEMBL document CHEMBL1221294, “Novel nucleosides as potent influenza viral inhibitors” (Bioorg Med Chem, 2010):
≈ marks a conversion by molar mass, not a printed value. Calls of active or inactive are those of the source. The rule behind the calls is not given here.

How the values were obtained:
[1] = tested on: Influenza B virus; test: Antiviral activity against Influenza B virus Florida/4/2006 infected in MDCK cells at up to 100 uM; assay type: functional, cell-based; conditions: B/Florida/4/2006
[2] = tested on: Influenza A virus; test: Antiviral activity against Influenza A virus H5N1 Vietnam/1203/2004H infected in MDCK cells at up to 100 uM; assay type: functional, organism-based; conditions: A/Viet Nam/1203/2004(H5N1)
[3] = tested on: Influenza A virus; test: Antiviral activity against Influenza A virus H5N1 Vietnam/1203/2004H infected in MDCK cells; assay type: functional, organism-based; conditions: A/Viet Nam/1203/2004(H5N1)
[4] = tested on: MDCK; test: Cytotoxicity against MDCK cells; assay type: cell-based; conditions: Canis lupus familiaris
In short: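 Run in MDCK cells, two uninfected toxicity-control wells per compound concentration alongside the infected wells. Neutral red uptake in these wells is read spectrophotometrically to give an NR IC50. The wells are also examined microscopically against untreated normal cells for enlargement, granularity, rounding, detachment and similar changes. The IC50 from these observations is derived by regression analysis.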

[5] = tested on: Influenza B virus; test: Antiviral activity against Influenza B virus Florida/4/2006 infected in MDCK cells; assay type: functional, cell-based; conditions: B/Florida/4/2006, MDCK
[6] = Selectivity index, IC50 for MDCK cells to EC50 for Influenza B virus Florida/4/2006 infected in MDCK cells assessed as reduction of virus-induced cytopathogenicity by confocal microscopic analysis; assay type: functional
In short: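 CPE inhibition in MDCK cells, scored microscopically. At each concentration, two uninfected treated wells are examined for morphology changes against normal control cells: enlargement, granularity, ragged edges, filmy appearance, rounding or detachment. Cytotoxic IC50 is found by regression analysis. SI = IC50/EC50.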

[7] = Selectivity index, IC50 for MDCK cells to EC90 for Influenza B virus Florida/4/2006 infected in MDCK cells assessed as reduction of viral yield; assay type: functional
In short: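 Retest in MDCK cells of compounds active by neutral red, with virus yield reduction measured on the same plate as CPE inhibition. A known active drug is the parallel positive control. EC90 is the concentration lowering virus yield by 1 log10. SI is the ratio of cytotoxic IC50 to EC90.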

[8] = tested on: Influenza B virus; test: Antiviral activity against Influenza B virus Florida/4/2006 infected in MDCK cells assessed as increase of neutral red uptake; assay type: functional, cell-based; conditions: B/Florida/4/2006, MDCK
In short: (§1)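 Neutral red dye uptake read-out run in MDCK cells. Cells not damaged by virus take up more dye, which is measured on a microplate reader. The EC50 is derived from dye uptake.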

[9] = tested on: Influenza A virus; test: Antiviral activity against Influenza A virus H5N1 Vietnam/1203/2004H infected in MDCK cells assessed as increase of neutral red uptake; assay type: functional, organism-based; conditions: A/Viet Nam/1203/2004(H5N1); in short: as §1
[10] = tested on: Influenza A virus; test: Antiviral activity against Influenza A virus H5N1 Vietnam/1203/2004H infected in MDCK cells assessed as reduction of virus-induced cytopathogenicity by confocal microscopic analysis; assay type: functional, organism-based; conditions: A/Viet Nam/1203/2004(H5N1)
[11] = Selectivity index, IC50 for MDCK cells to EC50 for Influenza B virus Florida/4/2006 infected in MDCK cells assessed as increase of neutral red uptake; assay type: functional
In short: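 Run in MDCK cells. Antiviral EC50 comes from neutral red uptake, since undamaged cells take up more dye, read on a microplate reader. Cytotoxicity uses neutral red in uninfected, compound-treated toxicity control wells run alongside, read spectrophotometrically to give NR IC50. SI = IC50/EC50.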

[12] = tested on: Influenza B virus; test: Antiviral activity against Influenza B virus Florida/4/2006 infected in MDCK cells assessed as reduction of virus-induced cytopathogenicity by confocal microscopic analysis; assay type: functional, cell-based; conditions: B/Florida/4/2006, MDCK
[13] = tested on: Influenza B virus; test: Antiviral activity against Influenza B virus Florida/4/2006 infected in MDCK cells assessed as reduction of viral yeild; assay type: functional; conditions: B/Florida/4/2006, MDCK
[14] = tested on: Influenza A virus; test: Antiviral activity against Influenza A virus H5N1 Vietnam/1203/2004H infected in MDCK cells assessed as reduction of viral yeild; assay type: functional; conditions: A/Viet Nam/1203/2004(H5N1)

Row | SMILES | Activity [1] | Activity [2] | EC50 [3] [µg/mL] | IC50 [4] [µg/mL] | EC50 [5] [µg/mL] | other results
1 | C[C@]1(O)[C@@H](CO)O[C@H](n2cnc3c(NC4CCC4)ncnc32)[C@]1(C)F | inactive | inactive |  |  |  | 
2 | CC(=O)O[C@]1(C)[C@@H](COC(=O)c2ccccc2)O[C@@H](n2cnc3c(Cl)ncnc32)[C@]1(C)F |  |  | > 100 | > 100 | > 100 | 
3 | CC(=O)O[C@@]1(C)[C@@H](COC(=O)c2ccccc2)O[C@H](n2cnc3c(Cl)ncnc32)[C@]1(C)F | inactive | inactive |  |  |  | 
4 | C[C@]1(O)[C@@H](CO)O[C@H](n2cnc3c(NCC4CC4)ncnc32)[C@]1(C)F | inactive | inactive |  |  |  | 
5 | CC(=O)O[C@@]1(C)[C@@H](COC(=O)c2ccccc2)O[C@H](n2cnc3c(NCc4ccco4)ncnc32)[C@]1(C)F | inactive | inactive |  |  |  | 
6 | CC(=O)O[C@@]1(C)[C@@H](COC(=O)c2ccccc2)O[C@@H](n2cnc3c(O)ncnc32)[C@]1(C)F |  |  | 33 (≈ 74.3 µM) | > 100 | 65 (≈ 146 µM) | 
7 | C[C@]1(O)[C@@H](CO)O[C@H](n2cnc3c(NCc4ccco4)ncnc32)[C@]1(C)F | inactive | inactive |  |  |  | 
8 | CCOc1ncnc2c1ncn2[C@@H]1O[C@H](COC(=O)c2ccccc2)[C@](C)(OC(C)=O)[C@@]1(C)F |  |  | 48 (≈ 102 µM) | > 100 | > 100 | 
9 | CC(=O)O[C@@]1(C)[C@@H](COC(=O)c2ccccc2)O[C@H](n2cnc3c(O)ncnc32)[C@]1(C)F | inactive | inactive |  |  |  | 
10 | CN1CCN(c2ncnc3c2ncn3[C@H]2O[C@H](CO)[C@](C)(O)[C@@]2(C)F)CC1 | inactive | inactive |  |  |  | 
11 | CC(=O)O[C@@]1(C)[C@@H](COC(=O)c2ccccc2)O[C@@H](n2cnc3c(NCc4ccc(F)cc4)ncnc32)[C@]1(C)F |  |  | 32 (≈ 58 µM) | 36 (≈ 65.3 µM) | 30 (≈ 54.4 µM) | 
12 | CC(=O)O[C@@]1(C)[C@@H](COC(=O)c2ccccc2)O[C@@H](n2cnc3c(NC4CCC4)ncnc32)[C@]1(C)F |  |  | 23 (≈ 46.2 µM) | > 100 | 27 (≈ 54.3 µM) | 
13 | CC(=O)O[C@@]1(C)[C@@H](COC(=O)c2ccccc2)O[C@H](n2cnc3c(NC4CCC4)ncnc32)[C@]1(C)F | inactive | inactive |  |  |  | 
14 | C[C@]1(F)[C@@H](n2cnc3c(N)ncnc32)O[C@H](CO)[C@@]1(C)O | inactive | inactive |  |  |  | 
15 | C[C@]1(F)[C@H](n2cnc3c(N)ncnc32)O[C@H](CO)[C@@]1(C)O |  |  | > 100 | > 100 | > 100 | 
16 | CC(=O)O[C@@]1(C)[C@@H](COC(=O)c2ccccc2)O[C@H](n2cnc3c(NCC4CC4)ncnc32)[C@]1(C)F | inactive | inactive |  |  |  | 
17 | CC(=O)O[C@@]1(C)[C@@H](COC(=O)c2ccccc2)O[C@@H](n2cnc3c(NC4CC4)ncnc32)[C@]1(C)F |  |  | 50 (≈ 103 µM) | > 100 | 20 (≈ 41.4 µM) | 

Row | SMILES | Activity [1] | Activity [2] | EC50 [3] [µg/mL] | IC50 [4] [µg/mL] | EC50 [5] [µg/mL] | other results
18 | CC(=O)O[C@@]1(C)[C@@H](COC(=O)c2ccccc2)O[C@H](n2cnc3c(N4CCOCC4)ncnc32)[C@]1(C)F | inactive | inactive |  |  |  | 
19 | CCOc1ncnc2c1ncn2[C@H]1O[C@H](COC(=O)c2ccccc2)[C@](C)(OC(C)=O)[C@@]1(C)F | inactive | inactive |  |  |  | 
20 | CC(=O)O[C@@]1(C)[C@@H](COC(=O)c2ccccc2)O[C@@H](n2cnc3c(Cl)ncnc32)[C@]1(C)F |  |  | 7.1 (≈ 15.3 µM) | 18 (≈ 38.9 µM) | 3.7 (≈ 7.99 µM) | Ratio IC50/EC50 [6]: 15; Ratio IC50/EC50 [7]: 2.9; EC50 [8]: 1.2 µg/mL (≈ 2.59 µM); EC50 [9]: 1.76 µg/mL (≈ 3.8 µM); EC50 [10]: 1.26 µg/mL (≈ 2.72 µM); Ratio IC50/EC50 [11]: 15; EC50 [12]: 1.2 µg/mL (≈ 2.59 µM); EC90 [13]: 6.3 µg/mL (≈ 13.6 µM); EC90 [14]: 4.4 µg/mL (≈ 9.51 µM)
21 | CC(=O)O[C@@]1(C)[C@@H](COC(=O)c2ccccc2)O[C@@H](n2cnc3c(N4CCN(C)CC4)ncnc32)[C@]1(C)F |  |  | > 100 | > 100 | 42 (≈ 79.8 µM) | 
22 | CC(=O)O[C@@]1(C)[C@@H](COC(=O)c2ccccc2)O[C@H](n2cnc3c(N4CCN(C)CC4)ncnc32)[C@]1(C)F | inactive | inactive |  |  |  | 
23 | CC(=O)O[C@@]1(C)[C@@H](COC(=O)c2ccccc2)O[C@H](n2cnc3c(NCc4ccc(F)cc4)ncnc32)[C@]1(C)F | inactive | inactive |  |  |  | 
24 | CC(=O)O[C@@]1(C)[C@@H](COC(=O)c2ccccc2)O[C@@H](n2cnc3c(NCC4CC4)ncnc32)[C@]1(C)F |  |  | 32 (≈ 64.3 µM) | > 100 | 17 (≈ 34.2 µM) | 
25 | C[C@]1(O)[C@@H](CO)O[C@H](n2cnc3c(N4CCOCC4)ncnc32)[C@]1(C)F | inactive | inactive |  |  |  | 
26 | C[C@]1(O)[C@@H](CO)O[C@H](n2cnc3c(O)ncnc32)[C@]1(C)F | inactive | inactive |  |  |  | 
27 | CC(=O)O[C@@]1(C)[C@@H](COC(=O)c2ccccc2)O[C@@H](n2cnc3c(N4CCOCC4)ncnc32)[C@]1(C)F |  |  | 24 (≈ 46.7 µM) | > 100 | 25 (≈ 48.7 µM) | 
28 | CC(=O)O[C@@]1(C)[C@@H](COC(=O)c2ccccc2)O[C@H](n2cnc3c(NC4CC4)ncnc32)[C@]1(C)F | inactive | inactive |  |  |  | 
29 | CCOc1ncnc2c1ncn2[C@H]1O[C@H](CO)[C@](C)(O)[C@@]1(C)F | inactive | inactive |  |  |  | 
30 | CC(=O)O[C@]1(C)[C@@H](COC(=O)c2ccccc2)O[C@H](n2cnc3c(Cl)ncnc32)[C@]1(C)F | inactive | inactive |  |  |  | 
31 | CC(=O)O[C@@]1(C)[C@@H](COC(=O)c2ccccc2)O[C@@H](n2cnc3c(NCc4ccco4)ncnc32)[C@]1(C)F |  |  | 31 (≈ 59.2 µM) | > 100 | 32 (≈ 61.1 µM) | 
32 | C[C@]1(O)[C@@H](CO)O[C@H](n2cnc3c(NC4CC4)ncnc32)[C@]1(C)F | inactive | inactive |  |  |  | 
33 | C[C@]1(O)[C@@H](CO)O[C@H](n2cnc3c(NCc4ccc(F)cc4)ncnc32)[C@]1(C)F | inactive | inactive |  |  |  | 
